From ChEMBL document CHEMBL1123505, “Synthesis, structure, and antitumor activity of N-salicyloyl-N'-(2-furylthiocarbonyl)hydrazine and its copper(II) complex” (1986)
Values joined by “and” are separate entries in the source; they are usually repeats but may differ in a detail not shown here. Equal entries are not always repeated.

Assays:
[1] = tested on: Mus musculus; assay: Antitumor activity against fibrosarcoma infected mice at the dosage of 10 mg/kg (ip) and expressed as no. of mice injected; T/C= 8/8; type: functional, organism-based; design: dose 10 mg/kg
[2] = tested on: Mus musculus; assay: Antitumor activity against fibrosarcoma infected mice at the dosage of 10 mg/kg (sc) and expressed as no. of mice injected; T/C= 8/7; type: functional
[3] = tested on: Mus musculus; assay: Antitumor activity against fibrosarcoma infected mice at the dosage of 25 mg/kg (ip) and expressed as no. of mice injected; T/C= 7/7; type: functional, organism-based; design: dose 25 mg/kg
[4] = tested on: Mus musculus; assay: Antitumor activity against fibrosarcoma infected mice at the dosage of 25 mg/kg (sc) and expressed as no. of mice injected; T/C= 8/6; type: functional, organism-based; design: dose 25 mg/kg
[5] = tested on: Mus musculus; assay: Antitumor activity against fibrosarcoma infected mice at the dosage of 50 mg/kg (ip) and expressed as no. of mice injected; T/C= 10/6; type: functional, organism-based; design: dose 50 mg/kg
[6] = tested on: Mus musculus; assay: Antitumor activity against fibrosarcoma infected mice at the dosage of 5 mg/kg (ip) and expressed as no. of mice injected; T/C= 8/8; type: functional, organism-based; design: dose 5 mg/kg
[7] = tested on: Mus musculus; assay: Antitumor activity against fibrosarcoma infected mice at the dosage of 5 mg/kg (sc) and expressed as no. of mice injected; T/C= 6/6; type: functional, organism-based; design: dose 5 mg/kg
[8] = tested on: Mus musculus; assay: Antitumor activity expressed as the no. of mice surviving >6 months was tested against fibrosarcoma at the dosage of 50 mg/kg (ip); type: functional
Method in brief: (§1)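 Fibrosarcoma was established by sc inoculation of 4 × 10⁶ cells in mice. On day 3 they received a single ip or sc injection of compound freshly suspended in 0.89% saline, with 5–10 mice per group. The count is of mice surviving 6 months or more after treatment, scored as tumor-free, with the percentage of the group also given.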

[9] = tested on: Mus musculus; assay: Antitumor activity expressed as the no. of mice surviving >6 months was tested against fibrosarcoma at the dosage of 5 mg/kg (ip); type: functional; method in brief: as §1
[10] = tested on: Mus musculus; assay: Antitumor activity expressed as %T/C was tested against fibrosarcoma at the dosage of 10 mg/Kg (sc); type: functional
Method in brief: (§2)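 Fibrosarcoma: 4 × 10⁶ cells were given sc to C₃H/He mice, 25–30 g. A single ip or sc dose in 0.89% saline followed on day three, with saline-injected controls. Mean life span of nonsurvivors excludes mice surviving 6 months or more, which were counted as tumour-free. T/C% is treated mean survival, excluding tumour-free survivors, divided by untreated mean life span ×100.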

[11] = tested on: Mus musculus; assay: Antitumor activity expressed as %T/C was tested against fibrosarcoma at the dosage of 25 mg/Kg (ip); type: functional; method in brief: as §2
[12] = tested on: Mus musculus; assay: Antitumor activity expressed as %T/C was tested against fibrosarcoma at the dosage of 25 mg/Kg (sc); type: functional; method in brief: as §2
[13] = tested on: Mus musculus; assay: Antitumor activity expressed as %T/C was tested against fibrosarcoma at the dosage of 5 mg/Kg (ip); type: functional; method in brief: as §2
[14] = tested on: Mus musculus; assay: Antitumor activity expressed as %T/C was tested against fibrosarcoma at the dosage of 5 mg/Kg (sc); type: functional; method in brief: as §2
[15] = tested on: Mus musculus; assay: Antitumor activity expressed as %T/C was tested against fibrosarcoma at the dosage of 50 mg/Kg (ip); type: functional; method in brief: as §2
[16] = tested on: Mus musculus; assay: Antitumor activity expressed as mean life span of nonsurvivors in days (T/C) was tested against Dalton's lymphoma at the dosage of 10 mg/kg (ip); 30/23; type: functional, organism-based; design: dose 10 mg/kg
Method in brief: (§3)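 Dalton's lymphoma: 2 × 10⁷ ascites cells were given ip to DbA mice, 18–20 g. A single ip dose in 0.89% saline followed on day two, with saline-injected controls. Mean life span was calculated excluding mice that survived 6 months or more. T/C% is the mean survival of treated mice, excluding tumour-free survivors, divided by the mean life span of untreated mice ×100.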

[17] = tested on: Mus musculus; assay: Antitumor activity expressed as mean life span of nonsurvivors in days (T/C) was tested against Dalton's lymphoma at the dosage of 25 mg/kg (ip); 38/23; type: functional, organism-based; design: dose 25 mg/kg; method in brief: as §3
[18] = tested on: Mus musculus; assay: Antitumor activity expressed as mean life span of nonsurvivors in days (T/C) was tested against Dalton's lymphoma at the dosage of 2 mg/kg (ip); 24/23; type: functional, organism-based; design: dose 2 mg/kg; method in brief: as §3
[19] = tested on: Mus musculus; assay: Antitumor activity expressed as mean life span of nonsurvivors in days (T/C) was tested against fibrosarcoma at the dosage of 10 mg/kg (ip); 35/27; type: functional, organism-based; design: dose 10 mg/kg; method in brief: as §2
[20] = tested on: Mus musculus; assay: Antitumor activity expressed as mean life span of nonsurvivors in days (T/C) was tested against fibrosarcoma at the dosage of 10 mg/kg (sc); 41/28; type: functional, organism-based; design: dose 10 mg/kg; method in brief: as §2
[21] = tested on: Mus musculus; assay: Antitumor activity expressed as mean life span of nonsurvivors in days (T/C) was tested against fibrosarcoma at the dosage of 25 mg/kg (ip); 33/25; type: functional, organism-based; design: dose 25 mg/kg; method in brief: as §2
[22] = tested on: Mus musculus; assay: Antitumor activity expressed as mean life span of nonsurvivors in days (T/C) was tested against fibrosarcoma at the dosage of 25 mg/kg (sc); 39/29; type: functional, organism-based; design: dose 25 mg/kg; method in brief: as §2
[23] = tested on: Mus musculus; assay: Antitumor activity expressed as mean life span of nonsurvivors in days (T/C) was tested against fibrosarcoma at the dosage of 50 mg/kg (ip); 37/28; type: functional, organism-based; design: dose 50 mg/kg; method in brief: as §2
[24] = tested on: Mus musculus; assay: Antitumor activity expressed as mean life span of nonsurvivors in days (T/C) was tested against fibrosarcoma at the dosage of 5 mg/kg (ip); 34/26; type: functional, organism-based; design: dose 5 mg/kg; method in brief: as §2
[25] = tested on: Mus musculus; assay: Antitumor activity expressed as %T/C was tested against Dalton's lymphoma at the dosage of 10 mg/Kg (ip); type: functional; method in brief: as §3
[26] = tested on: Mus musculus; assay: Antitumor activity expressed as %T/C was tested against Dalton's lymphoma at the dosage of 2 mg/Kg (ip); type: functional; method in brief: as §3
[27] = tested on: Mus musculus; assay: Antitumor activity expressed as %T/C was tested against Dalton's lymphoma at the dosage of 25 mg/Kg (ip); type: functional; method in brief: as §3
[28] = tested on: Mus musculus; assay: Antitumor activity expressed as %T/C was tested against fibrosarcoma at the dosage of 10 mg/Kg (ip); type: functional; method in brief: as §2
[29] = tested on: Mus musculus; assay: Antitumor activity expressed as the no. of mice surviving >6 months was tested against fibrosarcoma at the dosage of 25 mg/kg (ip); type: functional; method in brief: as §1
[30] = tested on: Mus musculus; assay: Antitumor activity expressed as mean life span of nonsurvivors in days (T/C) was tested against fibrosarcoma at the dosage of 5 mg/kg (sc); 30/27; type: functional, organism-based; design: dose 5 mg/kg; method in brief: as §2
[31] = tested on: Mus musculus; assay: Antitumor activity against Dalton's lymphoma infected mice at the dosage of 10 mg/kg (ip) and expressed as no. of mice injected; T/C= 5/5; type: functional
[32] = tested on: Mus musculus; assay: Antitumor activity against Dalton's lymphoma infected mice at the dosage of 25 mg/kg (ip) and expressed as no. of mice injected; T/C= 5/5; type: functional
[33] = tested on: Mus musculus; assay: Antitumor activity against Dalton's lymphoma infected mice at the dosage of 2 mg/kg (ip) and expressed as no. of mice injected; T/C= 5/5; type: functional
[34] = tested on: Mus musculus; assay: Antitumor activity expressed as average body weight change was tested against fibrosarcoma at the dosage of 5 mg/kg (ip); type: functional, organism-based; design: dose 5 mg/kg
Method in brief: (§4)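 Fibrosarcoma-bearing C₃H/He mice (4 × 10⁶ cells sc) received a single ip or sc dose in 0.89% saline on day three after transplant; controls received saline. The day of injection was taken as day zero. Mice were weighed on alternate days up to 4 weeks. Values are average % weight change from the day of treatment to day 21.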

[35] = tested on: Mus musculus; assay: Antitumor activity expressed as average body weight change was tested against fibrosarcoma at the dosage of 5 mg/kg (sc); type: functional; method in brief: as §4
[36] = tested on: Mus musculus; assay: Antitumor activity expressed as average body weight change was tested against fibrosarcoma at the dosage of 10 mg/kg (ip); type: functional, organism-based; design: dose 10 mg/kg; method in brief: as §4
[37] = tested on: Mus musculus; assay: Antitumor activity expressed as average body weight change was tested against fibrosarcoma at the dosage of 10 mg/kg (sc); type: functional; method in brief: as §4
[38] = tested on: Mus musculus; assay: Antitumor activity expressed as average body weight change was tested against fibrosarcoma at the dosage of 25 mg/kg (ip); type: functional, organism-based; design: dose 25 mg/kg; method in brief: as §4
[39] = tested on: Mus musculus; assay: Antitumor activity expressed as average body weight change was tested against fibrosarcoma at the dosage of 25 mg/kg (sc); type: functional; method in brief: as §4
[40] = tested on: Mus musculus; assay: Antitumor activity expressed as average body weight change was tested against fibrosarcoma at the dosage of 50 mg/kg (ip); type: functional, organism-based; design: dose 50 mg/kg; method in brief: as §4

Copper(II) Complex was tested, and the T/C [1] was 8, the T/C [2] was 8 and the T/C [3] was 7. For the same substance, the T/C [4] was 8, the T/C [5] was 10 and the T/C [6] was 8. For the same substance, the T/C [7] was 6, the No. of mice surviving >6 months [8] was 4 and the No. of mice surviving >6 months [9] was 2. It also gave a T/C [10] of 146%, a T/C [11] of 132% and a T/C [12] of 135%. The T/C [13] was 131%, the T/C [14] was 111% and the T/C [15] was 132%. For the same substance, the T/C [16] was 30 days, the T/C [17] was 38 days and the T/C [18] was 24 days. The T/C [19] was 35 days, the T/C [20] was 41 days and the T/C [21] was 33 days. For the same substance, the T/C [22] was 39 days, the T/C [23] was 37 days and the T/C [24] was 34 days. The T/C [25] was 130%, the T/C [26] was 104% and the T/C [27] was 165%. For the same substance, the T/C [28] was 130%, the No. of mice surviving >6 months [29] was 3 and 6 and the T/C [30] was 30 days. The T/C [31] was 5, the T/C [32] was 5 and the T/C [33] was 5. For the same substance, the Average body weight change [34] was 15.5%, the Average body weight change [35] was 19.4% and the Average body weight change [36] was 18.3%. The Average body weight change [37] was 5.86%, the Average body weight change [38] was 12% and the Average body weight change [39] was 5.51%. For the same substance, the Average body weight change [40] was 8.51%.
